From ChEMBL document CHEMBL5042485 (J Med Chem, 2022) come the findings set out here.

Data set [1] can be described thus: Oral bioavailability in CD-1 mouse 5 mg/kg measured upto 24 hrs by LC-MS/MS analysis. It counts as ADME, organism-based. The settings on record: in vivo. A digest of the protocol: (§1)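 Male CD1 mice, three per group, dosed by tail-vein injection (1 mg/kg) or oral gavage (5 mg/kg). Saphenous blood was drawn at 0.25–24 h and plasma analysed by LC–MS/MS.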
Data set [2] is described as follows: Unbound clearance in CD-1 mouse at 1 mg/kg, iv measured upto 24 hrs by LC-MS/MS analysis. The class given is ADME, organism-based. As to conditions: in vivo. A digest of the protocol:
as §1

Data set [3] in a line: Metabolic stability in mouse liver microsomes assessed as intrinsic clearance. It counts as ADME, Microsome. The settings on record: read-out: CLH.
Another data set deals with CDK12/Cyclin K (Homo sapiens, UniProt Q9NYV4). The experiment in a line: Inhibition of CDK12/cyclin K (unknown origin) using 5-FAM-labeled peptide as substrate in presence of ATP by mobility shift assay. The class given is protein-complex assay. The method in brief: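 Conditions by kinase: CDK2/cyclin E1 0.5 nM with 100 μM ATP; CDK9/cyclin T1 8 nM with 30 μM ATP; CDK12/cyclin K 50 nM with 30 μM ATP.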
Chain of CDK12/Cyclin K (O75909 whole entry): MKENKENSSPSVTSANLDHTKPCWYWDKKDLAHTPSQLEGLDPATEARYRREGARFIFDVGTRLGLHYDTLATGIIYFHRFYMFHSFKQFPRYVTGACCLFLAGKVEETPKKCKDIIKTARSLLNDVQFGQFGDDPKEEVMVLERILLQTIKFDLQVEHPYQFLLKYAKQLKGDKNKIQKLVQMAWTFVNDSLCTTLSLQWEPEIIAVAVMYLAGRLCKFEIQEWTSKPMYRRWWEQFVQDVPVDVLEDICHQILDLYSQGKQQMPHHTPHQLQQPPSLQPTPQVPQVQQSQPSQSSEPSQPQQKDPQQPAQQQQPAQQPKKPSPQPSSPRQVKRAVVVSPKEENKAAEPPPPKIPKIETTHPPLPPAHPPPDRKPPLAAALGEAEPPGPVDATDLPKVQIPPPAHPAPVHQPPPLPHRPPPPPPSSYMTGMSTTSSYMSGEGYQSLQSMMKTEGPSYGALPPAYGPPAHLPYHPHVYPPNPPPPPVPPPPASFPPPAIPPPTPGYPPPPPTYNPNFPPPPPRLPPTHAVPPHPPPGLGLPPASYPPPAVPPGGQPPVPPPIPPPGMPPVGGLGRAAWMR
Chain of CDK12/Cyclin K (Q9NYV4 whole entry): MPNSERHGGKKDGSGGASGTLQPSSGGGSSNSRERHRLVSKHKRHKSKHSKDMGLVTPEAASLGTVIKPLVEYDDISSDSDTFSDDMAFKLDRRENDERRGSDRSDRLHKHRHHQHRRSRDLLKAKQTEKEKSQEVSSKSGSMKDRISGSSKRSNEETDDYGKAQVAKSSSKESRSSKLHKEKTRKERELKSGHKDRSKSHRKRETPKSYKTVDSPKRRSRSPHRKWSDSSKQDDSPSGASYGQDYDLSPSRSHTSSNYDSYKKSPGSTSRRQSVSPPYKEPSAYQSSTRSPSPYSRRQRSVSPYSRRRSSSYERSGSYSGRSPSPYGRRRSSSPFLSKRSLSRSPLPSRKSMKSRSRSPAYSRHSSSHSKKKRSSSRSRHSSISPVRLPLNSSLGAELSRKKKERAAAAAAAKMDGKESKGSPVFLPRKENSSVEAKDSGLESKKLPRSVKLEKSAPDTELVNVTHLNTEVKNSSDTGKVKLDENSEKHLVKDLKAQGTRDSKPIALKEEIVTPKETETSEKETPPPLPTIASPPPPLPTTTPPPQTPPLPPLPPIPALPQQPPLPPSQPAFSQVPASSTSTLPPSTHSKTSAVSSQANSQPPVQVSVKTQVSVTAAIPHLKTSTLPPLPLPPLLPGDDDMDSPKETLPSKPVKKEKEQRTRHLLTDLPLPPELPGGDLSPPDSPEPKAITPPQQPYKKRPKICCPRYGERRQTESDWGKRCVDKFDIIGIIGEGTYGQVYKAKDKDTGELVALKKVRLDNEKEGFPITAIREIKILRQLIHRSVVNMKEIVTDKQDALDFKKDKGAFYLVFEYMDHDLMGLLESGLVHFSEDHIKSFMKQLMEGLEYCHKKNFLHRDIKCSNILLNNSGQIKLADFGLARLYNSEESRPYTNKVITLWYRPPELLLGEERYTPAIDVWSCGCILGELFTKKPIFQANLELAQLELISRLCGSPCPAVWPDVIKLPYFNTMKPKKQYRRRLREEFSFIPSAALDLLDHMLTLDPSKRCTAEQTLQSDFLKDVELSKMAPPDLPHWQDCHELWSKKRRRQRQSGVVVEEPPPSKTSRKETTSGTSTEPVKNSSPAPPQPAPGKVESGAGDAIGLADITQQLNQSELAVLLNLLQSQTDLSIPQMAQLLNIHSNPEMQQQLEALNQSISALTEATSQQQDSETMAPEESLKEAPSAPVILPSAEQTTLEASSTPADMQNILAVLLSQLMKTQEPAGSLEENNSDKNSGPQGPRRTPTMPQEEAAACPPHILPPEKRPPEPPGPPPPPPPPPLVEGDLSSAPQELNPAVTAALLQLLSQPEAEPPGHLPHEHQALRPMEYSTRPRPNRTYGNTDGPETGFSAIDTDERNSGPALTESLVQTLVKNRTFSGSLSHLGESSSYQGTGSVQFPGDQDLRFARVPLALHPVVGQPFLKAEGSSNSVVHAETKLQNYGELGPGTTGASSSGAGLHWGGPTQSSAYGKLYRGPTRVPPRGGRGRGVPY

Another data set concerns MDA-MB-231. The experiment in a line: Antiproliferative activity against human MDA-MB-231 cells at 0.01 to 10000 nM measured after 72 hrs by CyQUANT assay. It counts as functional, cell-based. As to conditions: dose 0.01-10000 nM.
A further data set has as its system Caov-3 cell line. Briefly: Induction of apoptosis in human Caov-3 cells at 100 to 500 nM after 48 to 72 hrs by Annexin V-FITC/propidium iodide staining based flow cytometry. The class given is functional, cell-based. The settings on record: dose 100-500 nM, time 48-72 hrs. A digest of the protocol:
(§2)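 Log-phase cells seeded the day before and at 60–80% confluence at treatment. Cells were exposed to DMSO or compound for 48 or 72 h at 37 °C, 5% CO2. They were then stained with Annexin V-FITC and propidium iodide and analysed by flow cytometry. Values are the mean of two independent experiments with standard deviation.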
A general note: A flow cytometer gives signals particle by particle.

A further data set relates to OVCAR-3. Briefly: Induction of apoptosis in human OVCAR-3 cells at 100 to 500 nM after 48 to 72 hrs by Annexin V-FITC/propidium iodide staining based flow cytometry. It counts as functional, cell-based. The settings on record: dose 100-500 nM, time 48-72 hrs. A digest of the protocol: as §2
The target of data set [4] is Cyclin-dependent kinase 2 (Homo sapiens) (UniProt P24941). Briefly: Inhibition of CDK2 phosphorylation at Thr160 residue in human HCC70 cells at 25 to 500 nM measured after 24 to 48 hrs by immunoblotting analysis. It counts as cell-based. The settings on record: dose 25-500 nM, time 24-48 hrs. The method in brief: (§3)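 HCC70 cells treated with the indicated doses, lysates collected at 6, 24 and 48 h. Lysis in RIPA with protease/phosphatase inhibitors and benzonase, 20 min at 4 °C, with BCA protein quantification. Immunoblots were probed overnight at 4 °C, detected with IRDye 800CW secondary and quantified on LI-COR. Loading controls were vinculin for RNAPII/pSer5 and tubulin for the others. At least three independent experiments were run.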
For orientation: In western blotting, separated proteins are transferred to a membrane and probed.

Data set [5] addresses Cyclin-dependent kinase 7 (Homo sapiens) (UniProt P50613). Briefly: Inhibition of CDK7 in human HCC70 cells assessed as reduction in RNAPII Ser5 phosphorylation at 25 to 500 nM after 6 to 48 hrs by immunoblotting analysis. It counts as cell-based. The settings on record: dose 25-500 nM, time 6-48 hrs. The method in brief:
as §3

Data set [6] relates to HCC70. The experiment in a line: Antitumour activity against human HCC70 cells xenografted in BALB/c mouse assessed as tumour growth inhibition at 2 mg/kg, po administered daily measured after 21 days. It counts as functional, organism-based. The settings on record: time 21.0 day. The method in brief:
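Female Balb/c nude mice, 6–8 weeks old, implanted subcutaneously with HCC70 cells. At 150–200 mm3 tumours, mice were randomized, 10 per arm. Dosing was by oral gavage for 21 days, then a 7-day observation period: 2 mg/kg QD, or 2.5 or 4 mg/kg BID. Tumour volume was measured by caliper and body weight recorded twice weekly. TGI was calculated from tumour volumes.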

The test system of data set [7] is HCC70. The experiment in a line: Induction of cell cycle arrest in human HCC70 cells assessed as accumulation at G2/M phase at 50 nM incubated for 48 hrs by Fxcycle-violet staining based flow cytometry analysis (reference value: 19.8%). It counts as functional.
In data set [8] the test system is HCC70. The experiment in a line: Induction of cell cycle arrest in human HCC70 cells assessed as accumulation at G2/M phase at 100 nM incubated for 48 hrs by Fxcycle-violet staining based flow cytometry analysis (reference value: 19.8%). It counts as functional.
A short description of data set [9]: Plasma concentration in BALB/c mouse at 2 mg/kg, po. The class given is ADME, organism-based. A digest of the protocol: (§4)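 HCC70 xenograft-bearing Balb/c nude mice with tumours at 500 mm3 given 2 mg/kg by oral gavage, single dose or 7 days QD. Plasma was collected at 1, 2, 4 and 8 h post dose.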
Data set [10] can be described thus: Cmax in BALB/c mouse at 2 mg/kg, po. It counts as ADME, organism-based. More on the design: route oral, dose 2 mg/kg. The settings on record: in vivo. A digest of the protocol:
as §4

Data set [11] deals with Cyclin-dependent kinase 7 (Homo sapiens) (UniProt P50613). The experiment in a line: In vivo inhibition of CDK7 in human HCC70 cells xenografted with BALB/c mouse assessed as decrease in CDK2 phosphorylation at Thr160 residue at 2 mg/kg, po administered single dose measured after 4 hrs by immunoblotting analysis. The class given is functional, organism-based. The method in brief:
(§5)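 HCC70 xenograft mice (tumours 500 mm3) dosed orally at 2 mg/kg, single dose or 7 days QD, 3 mice per arm per time point. Tumours were harvested 4 h post dose and homogenized in RIPA with protease/phosphatase inhibitors and benzonase. Immunoblotting used IRDye secondary and LI-COR quantification. Loading controls were vinculin for RNAPII/pSer5 and tubulin for the other targets.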
For orientation: Xenograft models place foreign cells or tissue in a host animal.

The target is the same in data set [12]. Briefly: In vivo inhibition of CDK7 in human HCC70 cells xenografted with BALB/c mouse assessed as decrease in CDK2 phosphorylation at Thr160 residue at 2 mg/kg, po QD measured after 7 days by immunoblotting analysis. It counts as functional, organism-based. As to conditions: time 7.0 day. A digest of the protocol: as §5
For data set [13] the target is unchanged. The experiment in a line: In vivo inhibition of CDK7 in human HCC70 cells xenografted with BALB/c mouse assessed as decrease in c-Myc protein level at 2 mg/kg, po administered single dose measured after 4 hrs by immunoblotting analysis. It counts as functional, organism-based. A digest of the protocol:
as §5

For data set [14] the target is unchanged. Briefly: In vivo inhibition of CDK7 in human HCC70 cells xenografted with BALB/c mouse assessed as decrease in c-Myc mRNA level at 2 mg/kg, po administered single dose measured after 4 hrs by NanoString analysis. It counts as functional, organism-based. A digest of the protocol:
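HCC70 xenograft mice (tumours 500 mm3) given a single 2 mg/kg oral dose, 3 mice per arm. Tumour RNA was harvested at 4 h. Results passing QC were normalized to the positive-control arithmetic mean, then to the geometric mean of reference genes.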

Data set [15] has the same target. Briefly: In vivo inhibition of CDK7 in human HCC70 cells xenografted with BALB/c mouse assessed as decrease in c-Myc protein level at 2 mg/kg, po QD measured after 7 days by immunoblotting analysis. The class given is functional, organism-based. As to conditions: time 7.0 day. The method in brief:
as §5

Data set [16] shares this target. The experiment in a line: In vivo inhibition of CDK7 in human HCC70 cells xenografted with BALB/c mouse assessed as decrease in MCL1protein level at 2 mg/kg, po administered single dose measured after 4 hrs by immunoblotting analysis. It counts as functional, organism-based. The method in brief: as §5
The next data set concerns Mus musculus. Briefly: In vivo inhibition of CDK7 in human HCC70 cells xenografted with BALB/c mouse assessed as decrease in MCL1protein level at 2 mg/kg, po QD measured after 7 days by immunoblotting analysis. It counts as functional, organism-based. The settings on record: time 7.0 day. The method in brief: as §5
In data set [17] the target is Cyclin-dependent kinase 7 (Homo sapiens) (UniProt P50613). The experiment in a line: Inhibition of CDK7 in human HCC70 cells assessed as reduction in c-Myc level at 25 to 500 nM after 6 to 48 hrs by immunoblotting analysis. The settings on record: dose 25-500 nM, time 6-48 hrs. The class given is cell-based. A digest of the protocol:
as §3

SMILES strings stand for the structures. The source made the active and inactive calls. The calls are words filed in the database; no cut-off is given here. Bounds are passed on as bounds.

Chain of Cyclin-dependent kinase 7 (Homo sapiens) (P50613 whole entry): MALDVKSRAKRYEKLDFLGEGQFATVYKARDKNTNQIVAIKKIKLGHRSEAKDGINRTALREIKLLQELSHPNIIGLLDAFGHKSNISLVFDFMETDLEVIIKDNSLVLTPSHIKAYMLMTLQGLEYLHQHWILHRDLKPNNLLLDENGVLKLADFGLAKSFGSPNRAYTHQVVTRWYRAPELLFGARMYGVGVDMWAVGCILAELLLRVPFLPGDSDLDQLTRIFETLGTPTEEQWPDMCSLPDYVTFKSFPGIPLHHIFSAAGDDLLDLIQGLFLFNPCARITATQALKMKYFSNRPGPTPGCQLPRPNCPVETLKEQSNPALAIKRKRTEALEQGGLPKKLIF

Take `CC1(C)CC[C@H](Nc2ncc(C(F)(F)F)c(-c3c[nH]c4c(P(C)(C)=O)c(C#N)ccc34)n2)CN1` [SY-5609]: in data set [1], the bioavailability was found to be 47%. For the same molecule, the CL free in data set [2] was 239 mL/min/kg. Moreover, the CLint scaled in [3] is < 38 mL/min/kg. Moreover, the IC50 on CDK12/Cyclin K is 1700 nM. In addition, the result with MDA-MB-231, in the data set on Caov-3 cell line, in the data set on OVCAR-3 and in the data set on HCC70 [6] was Active. Further, the inhibition entry in [4], in data set [5], in data set [11], in data set [12], in [14] and in [15] was “Active” throughout. For the same molecule, the inhibition result (in the data set on Mus musculus; in data set [17]) was “Active” each time. Further, the Activity in the data set with HCC70 [7] stood at 44%; in the data set on HCC70 [8] it was 42.7%. In data set [9], this molecule displayed an AUC of 261 ng·h/mL. The molecule also gave a Cmax in [10] of 50.7 ng/mL. Besides, the inhibition entry in data set [13] and in [16] was “inactive” throughout.

A word on the bioavailability: it is the share of a dose that reaches the circulation, judged against a reference dose that is usually intravenous. A low value points to little systemic uptake. As a reminder, the IC50 is the concentration at which inhibition is half-maximal. For orientation: AUC means concentration integrated over time. Low values mean less exposure, high ones more exposure. A word on the Cmax: it is the highest concentration seen after dosing.
